Paper PMC11864002 (Journal of Enzyme Inhibition and Medicinal Chemistry, 2025)
Substitutions are numbered along the chain they refer to. Several values for one entry are separate records, joined by “and”; a condition that tells them apart may be missing. Equal values may be shown once.

How the values were obtained:
COS-7 cells = conditions: transiently expressed in COS-7 cells, substrate MU-α-D-Glc; cited from earlier work
MalA R400H [1] = target: T1, MalA R400H (Saccharolobus solfataricus, UniProt D0KQM8, R400H); assay: Differential scanning fluorimetry with inhibitors/NAC, MalA R400H; format: binding, Saccharolobus solfataricus 98/2
T1 sequence (D0KQM8 1-700 R400H): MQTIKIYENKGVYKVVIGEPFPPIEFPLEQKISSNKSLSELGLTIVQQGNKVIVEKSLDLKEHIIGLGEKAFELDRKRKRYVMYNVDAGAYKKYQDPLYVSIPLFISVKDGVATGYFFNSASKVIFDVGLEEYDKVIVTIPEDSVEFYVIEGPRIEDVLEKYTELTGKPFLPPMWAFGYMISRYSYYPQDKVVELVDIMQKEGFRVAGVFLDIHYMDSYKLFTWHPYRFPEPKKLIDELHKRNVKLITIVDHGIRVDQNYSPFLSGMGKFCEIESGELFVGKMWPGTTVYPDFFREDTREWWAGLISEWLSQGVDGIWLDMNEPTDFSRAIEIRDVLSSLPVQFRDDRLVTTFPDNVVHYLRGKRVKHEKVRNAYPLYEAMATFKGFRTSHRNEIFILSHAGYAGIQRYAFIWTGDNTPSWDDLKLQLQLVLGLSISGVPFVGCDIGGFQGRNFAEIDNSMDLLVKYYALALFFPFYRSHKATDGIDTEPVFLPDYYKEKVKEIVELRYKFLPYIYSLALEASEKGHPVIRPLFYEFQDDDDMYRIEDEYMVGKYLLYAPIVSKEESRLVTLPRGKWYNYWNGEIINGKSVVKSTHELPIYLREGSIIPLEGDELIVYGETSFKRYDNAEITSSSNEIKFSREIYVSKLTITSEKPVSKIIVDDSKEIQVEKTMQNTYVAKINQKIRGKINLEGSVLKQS
Procedure, shortened: (§1)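 His-tagged MalA (WT, R400G or R400H) was expressed in E. coli BL21(DE3) RIL, heat-fractionated at 70 °C and Ni-purified. Each enzyme ([…]) was mixed with SYPRO Orange in 0.2 M sodium citrate pH 5.0, sodium phosphate pH 7.0 or sodium borate pH 8.5, in triplicate. Held 10 min at 25 °C, scanned 25–95 °C ([…]), then held 10 min. Ligands: 1-DNJ or NB-DNJ 0.1/0.8 mM, acarbose 0.4/1.0 mM, NAC 10/30 mM. Tm fitted on normalised fluorescence; SD from […] replicates.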

MalA R400G [2] = target: T2, MalA R400G (Saccharolobus solfataricus, UniProt D0KQM8, R400G); assay: Differential scanning fluorimetry with inhibitors/NAC, MalA R400G; format: binding, Saccharolobus solfataricus 98/2
T2 sequence (D0KQM8 1-700 R400G): T1 sequence (D0KQM8 1-700 R400H) with H400G
Procedure, shortened: as §1

recombinant GAA [3] = conditions: cited from earlier work
MalA R400H [4] = target: T1, MalA R400H; assay: Inhibition kinetics; format: biochemical, Saccharolobus solfataricus 98/2
Procedure, shortened: (§2)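 Inhibition kinetics at 85 °C under the standard pNP-α-D-Glc assay (100 mM sodium citrate pH 5.0; stopped with sodium carbonate, A420). Enzyme per reaction: R400H 26 µg, R400G 45 µg, wild type 0.9 µg. Inhibitor ranges: 1-DNJ 0.02–25.0 µM, acarbose 10.0–500 µM, NB-DNJ 0.5–25.0 µM.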

MalA wild-type [5] = target: T3, MalA wild-type (Saccharolobus solfataricus, UniProt D0KQM8); assay: IC50 determination on pNP-α-D-Glc, MalA wild-type; format: biochemical, Saccharolobus solfataricus 98/2
T3 sequence (D0KQM8 1-700): T1 sequence (D0KQM8 1-700 R400H) with H400R
Procedure, shortened: (§3)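 Standard assay: 10 mM pNP-α-D-Glc in 100 mM sodium citrate pH 5.0, 85 °C, 2 min. Enzyme per reaction: WT 0.9 µg, R400H 26 µg, R400G 45 µg. Stopped on ice with sodium carbonate pH 10.2; A420 read at room temperature. Inhibitor ranges: 1-DNJ up to 5 mM, acarbose up to 9 mM, NB-DNJ up to 1 mM.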

MalA R400H [6] = target: T1, MalA R400H; assay: IC50 determination on pNP-α-D-Glc, MalA R400H; format: biochemical, Saccharolobus solfataricus 98/2
Procedure, shortened: as §3

MalA R400G [7] = target: T2, MalA R400G; assay: IC50 determination on pNP-α-D-Glc, MalA R400G; format: biochemical, Saccharolobus solfataricus 98/2
Procedure, shortened: as §3

MalA WT = target: T4, MalA WT (Saccharolobus solfataricus, UniProt D0KQM8); assay: Differential scanning fluorimetry with inhibitors/NAC, MalA WT; format: binding, Saccharolobus solfataricus 98/2
T4 sequence (D0KQM8 1-700): T1 sequence (D0KQM8 1-700 R400H) with H400R
Procedure, shortened: as §1

MalA wild-type [8] = target: T3, MalA wild-type; assay: Inhibition kinetics; format: biochemical, Saccharolobus solfataricus 98/2
MalA R400G [9] = target: T2, MalA R400G; assay: Inhibition kinetics; format: biochemical, Saccharolobus solfataricus 98/2
Procedure, shortened: as §2

[10] = Melting temperature of the enzymes by differential scanning fluorimetry; format: physicochemical; conditions: for Tm: DSF
Procedure, shortened: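 Recombinant human GAA (2.5 µg) with SYPRO Orange in 150 mM NaCl plus 50 mM sodium phosphate pH 7.4 or 50 mM sodium acetate, in triplicate. Scanned 25–95 °C in 1 °C increments every 1 min. Fluorescence normalised to each scan's maximum. Tm derived per Niesen by curve fitting.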

α-glucosidase from rice = assay: Differential scanning fluorimetry with NAC, α-glucosidase from rice; format: binding; conditions: GH31 GAA from rice, Figure S7
Procedure, shortened: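 Rice α-glucosidase (type V, 2.5 µg) in 0.2 M sodium borate pH 8.0 with SYPRO Orange, in triplicate, with NAC present. Thermal scan 25–95 °C in 1 °C increments every 0.5 min. Fluorescence normalised to each scan's maximum. Tm calculated per Niesen by curve fitting.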

recombinant GAA [11] = conditions: 10 mM NAC; cited from earlier work

Molecule | Tm MalA R400H (MalA R400H [1]; 0.1 mM inhibitor) | Tm MalA R400H (MalA R400H [1]; 0.8 mM inhibitor) | Tm MalA R400G (MalA R400G [2]; 0.1 mM inhibitor) | Tm MalA R400G (MalA R400G [2]; 0.8 mM inhibitor) | IC50 (recombinant GAA [3]) | Ki (MalA R400H [4]) | IC50 (MalA wild-type [5]) | IC50 (MalA R400H [6]) | IC50 (MalA R400G [7]) | Tm MalA WT (MalA WT; 0.1 mM inhibitor) | Tm MalA WT (MalA WT; 0.8 mM inhibitor) | Ki (MalA wild-type [8]) | Ki (MalA R400G [9]) | other results
R600H: pathogenic human GAA mutant transiently expressed in COS-7 cells | – | – | – | – | – | – | – | – | – | – | – | – | – | activity compared to GAA wild-type (COS-7 cells): less than 2%
CCCCN1C[C@H](O)[C@@H](O)[C@H](O)[C@H]1CO [NB-DNJ, N-butyldeoxynojirimycin] | 64.7 ± 0.4 °C | 61.7 ± 0.1 °C | 65.6 ± 0.2 °C | 63.5 ± 0.1 °C | 158 µM | 0.7 µM | 1.7 ± 0.2 µM | 5.7 ± 0.21 µM | 55 ± 6.62 µM | 86 ± 0.7 °C | 85.1 ± 0.6 °C | 0.13 µM | 0.13 µM | Ki fold higher than WT (MalA R400H [4]; R400H vs MalA WT): 5.4 fold
recombinant GAA: recombinant human lysosomal acid α-glucosidase | – | – | – | – | – | – | – | – | – | – | – | – | – | Tm ([10]; pH 4.0): 53.7 ± 0.2 °C; Tm ([10]; pH 7.4): 47.9 ± 0.7 °C; Tm difference, less than MalA WT at pH 8.5 ([10]; GAA at pH 4.0): 23.3 °C; Tm difference, less than MalA WT at pH 8.5 ([10]; GAA at pH 7.4): 29.1 °C
OC[C@H]1NC[C@H](O)[C@@H](O)[C@@H]1O [1-DNJ, 1-deoxynojirimycin] | 65.5 ± 0.2 °C | 64.1 ± 0.1 °C | 66.4 ± 0.2 °C | 67.5 ± 0.3 °C | 20 µM | 2.2 µM | 0.1 ± 0.01 µM | 30 ± 2.3 µM | 224 ± 41 µM | 84.1 ± 0.5 °C | 87.1 ± 0.3 °C | 0.009 µM | 1.4 µM | –
CC(=O)N[C@@H](CS)C(=O)O [NAC, N-acetylcysteine] | – | – | – | – | – | – | – | – | – | – | – | – | – | Tm MalA R400H (MalA R400H [1]; 10 mM NAC): 64.9 ± 0.03 °C; Tm MalA R400H (MalA R400H [1]; 30 mM NAC): 67.7 ± 0.13 °C; Tm MalA R400G (MalA R400G [2]; 10 mM NAC): 65.5 ± 0.04 °C; Tm MalA R400G (MalA R400G [2]; 30 mM NAC): 67.3 ± 0.11 °C; stabilising effect (α-glucosidase from rice): no stabilising effect; Tm MalA WT (MalA WT; 10 mM NAC): 75.8 ± 0.86 °C; Tm MalA WT (MalA WT; 30 mM NAC): 79.6 ± 0.54 °C; increase of Tm (recombinant GAA [11]): 10.5 ± 0.5 °C and 10.5 °C
C[C@H]1O[C@H](O[C@H]2[C@H](O)[C@@H](O)[C@@H](O[C@H]3[C@H](O)[C@@H](O)C(O)O[C@@H]3CO)O[C@@H]2CO)[C@H](O)[C@@H](O)[C@@H]1N[C@H]1C=C(CO)[C@@H](O)[C@H](O)[C@H]1O (some centres unmarked) [Acarbose, acarbose] | – | – | – | – | – | 72 µM | 20.2 ± 0.9 µM | 830 ± 91.5 µM | 912 ± 67.5 µM | – | – | 0.98 µM | 23 µM | Tm MalA R400H (MalA R400H [1]; 0.4 mM inhibitor): 64.2 ± 0.1 °C; Tm MalA R400H (MalA R400H [1]; 1.0 mM inhibitor): 64.2 ± 0.2 °C; Tm MalA R400G (MalA R400G [2]; 0.4 mM inhibitor): 65 ± 0.04 °C; Tm MalA R400G (MalA R400G [2]; 1.0 mM inhibitor): 65 ± 0.1 °C; Tm MalA WT (MalA WT; 0.4 mM inhibitor): 79.1 ± 0.9 °C; ΔTm (MalA WT; 0.4 mM inhibitor, vs no inhibitor): +2.0 °C; Tm MalA WT (MalA WT; 1.0 mM inhibitor): 79.8 ± 0.7 °C
